Data on 1 compound can be found in ChEMBL document CHEMBL3804820, “2-hydroxyisoquinoline-1,3(2H,4H)-diones (HIDs) as human immunodeficiency virus type 1 integrase inhibitors: Influence of the alkylcarboxamide substitution of position 4” (Eur J Med Chem, 2016).

The nature of series [1]: Inhibition of recombinant HIV1 reverse transcriptase RNase H activity using calf thymus ssDNA-[3H]-RNA as template/primer incubated for 10 mins. Set-up: species or system Human immunodeficiency virus 1. In short, it runs like this:
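Recombinant HIV-1 RT (4.5 pmol) preincubated with compound 10 min at 37 °C. Then reacted 10 min at 37 °C with [3H]-RNA/calf thymus DNA hybrid (20,000 cpm) in 50 mM Tris-HCl pH 8.0, 10 mM DTT, 6 mM MgCl2, 80 mM KCl. Stopped with cold TCA/pyrophosphate; released radioactivity taken by subtraction from undigested control.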

For series [2], the target named is T1, Human immunodeficiency virus type 1 integrase (Human immunodeficiency virus 1, UniProt Q7ZJM1). Nature of the series: Inhibition of HIV1 integrase 3'-processing activity using 5'-ACTGCTAGAGATTTTCCACACTGACTAAAAGGGTC-[biotin]3' as substrate incubated for 1 hr by ELISA.
T1 sequence (Q7ZJM1 whole entry): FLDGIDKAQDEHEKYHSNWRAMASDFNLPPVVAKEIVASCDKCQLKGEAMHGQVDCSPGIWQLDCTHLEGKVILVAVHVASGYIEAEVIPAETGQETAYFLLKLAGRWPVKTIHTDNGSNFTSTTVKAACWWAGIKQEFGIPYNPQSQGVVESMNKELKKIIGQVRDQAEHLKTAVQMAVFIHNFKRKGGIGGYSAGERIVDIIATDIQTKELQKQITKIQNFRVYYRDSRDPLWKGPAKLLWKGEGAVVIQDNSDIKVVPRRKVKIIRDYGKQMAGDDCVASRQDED
In series [3] the target is T1, Human immunodeficiency virus type 1 integrase. Nature of the series: Inhibition of HIV1 integrase using 3'-biotin-labelled and 5'-digoxigenin-labelled oligonucleotide substrate incubated for 1 hr by ELISA. The method, boiled down:
(§1)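 ELISA with a 3'-biotin oligo and a 5'-digoxigenin partner oligo. Overall assay uses the full complementary oligo; strand transfer uses a precleaved oligo lacking the 3'-GT. Integrase at 160 nM final, annealed oligos 7 nM, in 10 mM MgCl2, 5 mM DTT, 20 mM HEPES pH 7.5, 0.5% PEG, 15% DMSO. Run 1 h at 37 °C, products denatured with NaOH, detected on avidin plates.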

Series [4] shares this target. Nature of the series: Inhibition of HIV1 integrase strand transfer activity using 5'[digoxigenin]-GACCCTTTTAGTCAGTGTGGAAAATCTCTAGCA-3' as substrate incubated for 1 hr by ELISA. The method, boiled down:
as §1

A short description of series [5]: Therapeutic index, ratio of CC50 for human MT4 cells to EC50 for HIV1 3B infected in human MT4 cells. In kind it is cell-based. The note with it: read-out: Ratio CC50/EC50. In short, it runs like this: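 Ratio of CC50 to EC50. Both were determined in parallel by MTT in MT-4 cells, with the EC50 measured against HIV-1 IIIB cytopathic effect.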
Series [6] relates to Human immunodeficiency virus 1. The experiment in a line: Selectivity ratio of EC50 for raltegravir resistant HIV1 harboring integrase N155H mutant infected in human MT4 cells to EC50 for wild type HIV1 3B infected in human MT4 cells. Format: functional. The method, boiled down:
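MT-4/MTT cytopathic-effect assay in human MT-4 lymphocytes. Cells were infected with 100–300 CCID50 of each virus stock in the presence of 5-fold serial drug dilutions. The HIV-1 IIIB wild-type stock was titrated on MT-4 cells. Viability was read spectrophotometrically as formazan from MTT reduction. EC50 is the concentration giving 50% protection against CPE for each strain. Fold-change is mutant-strain EC50 relative to wild-type EC50.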

Series [7] relates to Human immunodeficiency virus 1. The experiment in a line: Selectivity ratio of EC50 for raltegravir resistant HIV1 harboring integrase G140S/Q148H double mutant infected in human MT4 cells to EC50 for wild type HIV1 3B infected in human MT4 cells. In kind it is functional. In short, it runs like this:
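MT-4 cells were infected with 100–300 CCID₅₀ of virus stock (titrated in MT-4 cells) in the presence of 5-fold serial drug dilutions. EC₅₀ is the concentration giving 50% protection against virus-induced cytopathic effect, read by MTT reduction (MT-4/MTT assay). The value is the fold-change in EC₅₀ for each mutant strain relative to the wild-type HIV-1 strain.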

In the next series the target is CYP2C19 (Homo sapiens, UniProt P33261). Nature of the series: Inhibition of human recombinant CYP2C19 using CEC as substrate at 10 uM incubated for 50 mins by fluorimetry relative to control. In kind it is ADME. The note with it: recombinant CYP2C19, probe CEC. In short, it runs like this:
(§2)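 Recombinant CYP isoforms, each with its fluorogenic substrate: CYP1A2 and CYP2C19 with CEC, CYP2C9 and CYP2D6 with MFC, CYP3A4 with BFC. Read as percentage inhibition of control, standard contract assays.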

Another series addresses CYP2D6 (Homo sapiens, UniProt P10635). Nature of the series: Inhibition of human recombinant CYP2D6 using MFC as substrate at 10 uM incubated for 40 mins by fluorimetry relative to control. As to conditions: recombinant CYP2D6, probe MFC. Format: ADME. In short, it runs like this:
as §2

Another series has as its system MDCK-II. Nature of the series: Inhibition of human P-gp expressed in MDCK2-MDR1 cells assessed as reduction in calcien-AM efflux at 100 uM incubated for 20 mins by fluorimetry relative to control. Format: cell-based. In short, it runs like this:
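P-gp efflux inhibition in MDR1-MDCKII cells with calcein AM substrate, tested up to 100.0 µM. Read as percentage inhibition of control.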

Series [8] is described as follows: Cytotoxicity against human HepG2 cells assessed as reduction in cell number at 1 uM after 72 hrs by fluorescent image analysis relative to untreated control. Format: cell-based. The note with it: read-out: INH. In short, it runs like this: (§3)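 Contract in vitro cytotoxicity panel covering cell number, intracellular free calcium, nuclear size, membrane permeability and mitochondrial membrane potential. Compounds tested at 1.0, 30.0 and 100.0 µM; values are percentage change versus untreated control, and IC50 where derived.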

The subject of series [9] is HepG2. Nature of the series: Cytotoxicity against human HepG2 cells assessed as increase in intracellular free calcium level at 30 uM after 72 hrs by fluorescent image analysis relative to untreated control. In kind it is cell-based. As to conditions: hepg2, 72 h. In short, it runs like this: as §3
Series [10] relates to HepG2. Nature of the series: Cytotoxicity against human HepG2 cells assessed as increase in intracellular free calcium level at 100 uM after 72 hrs by fluorescent image analysis relative to untreated control. The note with it: hepg2, 72 h. Format: cell-based. The method, boiled down: as §3
Series [11] in a line: Cytotoxicity against human HepG2 cells assessed as reduction in nuclear size at 30 uM after 72 hrs by fluorescent image analysis relative to untreated control. Format: cell-based. The note with it: read-out: INH. In short, it runs like this: as §3
Series [12] can be described thus: Cytotoxicity against human HepG2 cells assessed as reduction in nuclear size at 100 uM after 72 hrs by fluorescent image analysis relative to untreated control. In kind it is cell-based. As to conditions: read-out: INH. In short, it runs like this:
as §3

Series [13] has as its system HepG2. Nature of the series: Cytotoxicity against human HepG2 cells assessed as increase in membrane permeability at 30 uM after 72 hrs by fluorescent image analysis relative to untreated control. The note with it: hepg2, 72 h. Format: cell-based.
A short description of series [14]: Cytotoxicity against human HepG2 cells assessed as reduction in mitochondrial membrane potential at 1 uM after 72 hrs by fluorescent image analysis relative to untreated control. Format: cell-based. As to conditions: read-out: INH. The method, boiled down: as §3
Series [15] is described as follows: Apparent permeability coefficient in human Caco2 cells at pH 6.5/7.4 at 10 uM. In kind it is ADME, cell-based. The note with it: Caco-2, pH 6.5. The method, boiled down: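 A-to-B permeability measured in Caco-2 monolayers at pH 6.5/7.4, reported as Papp. Standard contract assay.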
Series [16] in a line: Partition coefficient , log D of the compound in n-octanol/PBS at pH 7.4. In kind it is physicochemical. The method, boiled down: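 Log D measured by n-octanol/PBS partition at pH 7.4, in a standard contract assay.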

CYP2D6, sequence (P10635 whole entry): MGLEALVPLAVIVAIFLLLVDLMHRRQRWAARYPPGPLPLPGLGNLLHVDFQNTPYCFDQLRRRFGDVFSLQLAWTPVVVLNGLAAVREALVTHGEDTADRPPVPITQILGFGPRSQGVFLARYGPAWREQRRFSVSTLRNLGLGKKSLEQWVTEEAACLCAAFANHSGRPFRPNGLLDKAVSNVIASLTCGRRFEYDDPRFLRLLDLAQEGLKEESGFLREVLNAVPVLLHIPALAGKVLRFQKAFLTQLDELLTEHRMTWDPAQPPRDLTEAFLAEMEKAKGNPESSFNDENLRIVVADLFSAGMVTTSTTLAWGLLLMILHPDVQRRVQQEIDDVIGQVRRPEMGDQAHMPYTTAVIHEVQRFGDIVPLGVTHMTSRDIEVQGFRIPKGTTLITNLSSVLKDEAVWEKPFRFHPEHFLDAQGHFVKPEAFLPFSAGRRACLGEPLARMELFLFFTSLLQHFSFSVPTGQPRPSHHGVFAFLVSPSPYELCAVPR
CYP2C19, sequence (P33261 whole entry, canonical isoform): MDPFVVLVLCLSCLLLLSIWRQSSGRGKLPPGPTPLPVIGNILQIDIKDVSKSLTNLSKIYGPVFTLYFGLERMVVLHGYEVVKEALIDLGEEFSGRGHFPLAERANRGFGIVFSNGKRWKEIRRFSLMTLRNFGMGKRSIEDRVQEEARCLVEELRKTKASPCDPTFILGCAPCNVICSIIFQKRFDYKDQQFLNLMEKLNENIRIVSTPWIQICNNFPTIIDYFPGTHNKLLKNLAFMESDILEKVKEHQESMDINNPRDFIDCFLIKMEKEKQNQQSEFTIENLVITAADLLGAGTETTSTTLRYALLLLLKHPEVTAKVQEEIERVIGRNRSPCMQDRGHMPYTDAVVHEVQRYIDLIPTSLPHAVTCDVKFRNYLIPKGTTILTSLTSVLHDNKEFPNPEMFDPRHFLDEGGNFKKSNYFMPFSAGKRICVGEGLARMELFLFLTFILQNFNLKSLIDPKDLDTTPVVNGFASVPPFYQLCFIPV

Consider `CCCCCCNC(=O)C1C(=O)N(O)C(=O)c2ccccc21` (centres undefined), for which the IC50 in series [1] came to 5350 nM; in [2] it was 510 nM; in series [3], 85 nM; in series [4], 195 nM. Moreover, the selectivity ratio in series [5] is 21.2. Further, the “Ratio EC50” value in [6] and in [7] was 1 each time. Besides, the inhibition at 50 min, 10 µM on CYP2C19 was 9.3%. Further, the inhibition at 40 min, 10 µM at CYP2D6 came to 24.6%. Further, the inhibition in the series with MDCK-II was 5.3%. Also, the cytotoxicity at 72 h, 1 µM in series [8] is -10%; in [14] it was 5.7%. The results for the Activity in the series on HepG2 [9], with HepG2 [10] and in the series on HepG2 [13] were 5.8%, 32.3% and 7%, respectively. Also, the cytotoxicity at 72 h, 30 µM in series [11] was 12.1%. The cytotoxicity at 72 h, 100 µM in series [12] was found to be 26.8%. Also, in [15], the apparent permeability (Papp) at 10 µM was determined as 24.6 ×10⁻⁶ cm/s. In addition, the logD in [16] came to 1.26.
